Test [1] deals with Plasmodium falciparum. As to the kind of experiment: Inhibition of alanyl aminopeptidase activity in Plasmodium falciparum 3D7 at 10 uM using Ala-AMC as a substrate by spectrophotometer. In short, it runs like this:
(§1)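 Cytosolic extract came from free parasites released from infected erythrocytes, then three freeze-thaw cycles and centrifugation at 12,000 x g, 4°C, 20 min. Extract (25 µg/ml final) was preincubated with 0.1 or 10 µM inhibitor in 50 mM Tris-Cl pH 8.0, with or without 1 mM CoCl2, for 15 min at 37°C. Leu-AMC or Ala-AMC (10 µM final) was added. AMC release was read over 30 min (ex 370/em 440 nm).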

Test [2] in a line: Inhibition of porcine kidney leucyl aminopeptidase. More on the design: species or system Sus scrofa.
Another test addresses T1, Aminopeptidase N (Sus scrofa, UniProt P15145).
T1 sequence (P15145 whole entry): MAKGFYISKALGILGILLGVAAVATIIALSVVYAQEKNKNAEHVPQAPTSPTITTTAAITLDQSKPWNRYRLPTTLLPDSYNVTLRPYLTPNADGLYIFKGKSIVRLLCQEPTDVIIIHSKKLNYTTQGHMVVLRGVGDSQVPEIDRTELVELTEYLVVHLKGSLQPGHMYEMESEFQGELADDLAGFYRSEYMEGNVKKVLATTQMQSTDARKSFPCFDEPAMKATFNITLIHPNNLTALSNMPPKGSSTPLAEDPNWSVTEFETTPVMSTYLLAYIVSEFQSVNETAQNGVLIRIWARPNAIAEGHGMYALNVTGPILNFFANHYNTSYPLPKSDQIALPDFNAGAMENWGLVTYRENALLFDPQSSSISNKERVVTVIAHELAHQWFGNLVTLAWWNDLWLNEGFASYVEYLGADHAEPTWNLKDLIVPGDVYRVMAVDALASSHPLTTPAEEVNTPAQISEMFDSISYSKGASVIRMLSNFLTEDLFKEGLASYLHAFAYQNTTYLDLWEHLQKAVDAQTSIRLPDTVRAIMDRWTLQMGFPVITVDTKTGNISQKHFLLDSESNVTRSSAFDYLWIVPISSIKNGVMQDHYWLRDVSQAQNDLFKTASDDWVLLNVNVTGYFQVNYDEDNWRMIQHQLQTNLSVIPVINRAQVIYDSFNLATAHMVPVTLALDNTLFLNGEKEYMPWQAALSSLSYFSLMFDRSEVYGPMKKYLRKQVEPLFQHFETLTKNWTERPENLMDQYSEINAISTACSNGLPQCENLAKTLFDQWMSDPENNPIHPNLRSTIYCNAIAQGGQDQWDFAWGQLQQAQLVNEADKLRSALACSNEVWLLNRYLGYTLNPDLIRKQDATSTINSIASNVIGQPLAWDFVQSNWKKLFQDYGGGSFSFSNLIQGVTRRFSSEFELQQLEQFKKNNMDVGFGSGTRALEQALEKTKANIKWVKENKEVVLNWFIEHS
Put plainly: Inhibition of pig kidney microsomal aminopeptidase N.

In test [3] the test system is Plasmodium falciparum. Put plainly: Inhibition of alanyl aminopeptidase activity in Plasmodium falciparum 3D7 at 0.1 uM using Ala-AMC as a substrate by spectrophotometer. In short, it runs like this:
as §1

For test [4], the target named is T2, Leucine aminopeptidase (Plasmodium falciparum 3D7) (UniProt Q8IL11).
T2 sequence (whole entry): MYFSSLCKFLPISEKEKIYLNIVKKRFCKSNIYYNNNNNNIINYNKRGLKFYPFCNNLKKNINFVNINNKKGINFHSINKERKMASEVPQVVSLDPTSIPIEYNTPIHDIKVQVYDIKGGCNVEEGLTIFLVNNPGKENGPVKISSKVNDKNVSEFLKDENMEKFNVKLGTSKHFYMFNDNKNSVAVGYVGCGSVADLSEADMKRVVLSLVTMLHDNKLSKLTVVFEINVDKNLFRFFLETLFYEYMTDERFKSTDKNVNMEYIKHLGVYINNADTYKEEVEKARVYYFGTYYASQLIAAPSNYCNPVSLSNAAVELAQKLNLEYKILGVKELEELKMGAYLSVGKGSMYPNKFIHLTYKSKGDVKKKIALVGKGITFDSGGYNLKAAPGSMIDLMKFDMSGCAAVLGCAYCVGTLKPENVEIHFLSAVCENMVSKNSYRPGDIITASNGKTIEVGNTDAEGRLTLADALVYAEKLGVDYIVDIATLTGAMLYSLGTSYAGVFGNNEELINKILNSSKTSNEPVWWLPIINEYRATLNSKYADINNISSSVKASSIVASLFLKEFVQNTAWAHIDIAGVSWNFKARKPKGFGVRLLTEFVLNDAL
Put plainly: Inhibition of leucyl aminopeptidase activity in Plasmodium falciparum 3D7 at 0.1 uM using Leu-AMC as a substrate by spectrophotometer. The essentials: as §1

The target in test [5] is T2, Leucine aminopeptidase (Plasmodium falciparum 3D7). As to the kind of experiment: Inhibition of leucyl aminopeptidase activity in Plasmodium falciparum 3D7 at 0.1 uM using Leu-AMC as a substrate by spectrophotometer in presence of 1 mM CoCl2.
Test [6] has the same target. Put plainly: Inhibition of leucyl aminopeptidase activity in Plasmodium falciparum 3D7 at 10 uM using Leu-AMC as a substrate by spectrophotometer. The essentials:
as §1

Test [7] has the same target. Put plainly: Inhibition of leucyl aminopeptidase activity in Plasmodium falciparum 3D7 at 10 uM using Leu-AMC as a substrate by spectrophotometer in presence of 1 mM CoCl2.
The target is the same in test [8]. Put plainly: Inhibition of leucyl aminopeptidase activity in Plasmodium falciparum 3D7 harboring tPfAP-M17 gene at 0.1 uM using Leu-AMC as a substrate by spectrophotometer in presence of 1 mM CoCl2.
Test [9] has as its system Plasmodium falciparum. As to the kind of experiment: Antimalarial activity against Plasmodium falciparum 3D7 infected in O-positive human erythrocytes after 72 hrs. Format: functional, organism-based. Conditions: 3D7, 72 h. In short, it runs like this: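 Asynchronous asexual blood-stage P. falciparum 3D7 were cultured in O+ erythrocytes and exposed to compounds for 72 h. Growth was read by the spectrophotometric parasite lactate dehydrogenase absorbance assay. IC50 values were determined graphically from dose-response curves.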

The inhibition is the share of the control response that was lost under treatment. For orientation: Ki means the dissociation constant of the complex between target and ligand, obtained from inhibition or displacement. Read a low Ki as tighter binding. The term IC50 denotes the midpoint of a concentration-inhibition curve. In the test with Plasmodium falciparum [1], `NC(CCCCc1ccccc1)P(=O)(O)O` (racemic) gave an inhibition at 10 µM of 97%. Further, the Ki in test [2] came to 0.33 µM; on Aminopeptidase N, 3.69 µM. Further, in the test on Plasmodium falciparum [3], the inhibition at 0.1 µM worked out at 28%. For the same molecule, the inhibition in test [4] amounted to 28%; in test [5], 25%; in test [6] it was 97%; in [7], 92%; in [8] it was 61%. Besides, in the test with Plasmodium falciparum [9], inhibition was half-maximal at 22 µM (IC50).
In the test on Plasmodium falciparum [1], `NC(CCC1CCCCC1)P(=O)(O)O` (racemic) came in with an inhibition at 10 µM of 94%. The Ki turned out to be 0.21 µM in [2] and 37.1 µM at Aminopeptidase N. In the test with Plasmodium falciparum [3], this molecule yielded an inhibition at 0.1 µM of 13%. The inhibition in [4] is 17%; in test [5] it was 43%; in test [6] it was 94%; in [7], 91%; in [8] it was 67%. This molecule registered a 50% inhibitory concentration (IC50) in the test with Plasmodium falciparum [9] of 15 µM.
Take `NC(CC1CCCCC1)P(=O)(O)O` (racemic): in the test with Plasmodium falciparum [1], testing at 10 µM gave an inhibition of 20%. In addition, the Ki in [2] came out at 0.75 µM; at Aminopeptidase N it was 54.7 µM. This molecule showed an inhibition at 0.1 µM with Plasmodium falciparum [3] of 0%. The inhibition in test [4] was found to be 3%; in test [5], 21%; in test [6], 27%; in test [7], 69%. Besides, half-maximal inhibition with Plasmodium falciparum [9] (IC50) required 119 µM.
`NC(CCCC1CCCCC1)P(=O)(O)O` (racemic) yielded an inhibition at 10 µM in the test with Plasmodium falciparum [1] of 95%. Further, the Ki worked out at 9.57 µM in [2] and 41.6 µM on Aminopeptidase N. The inhibition at 0.1 µM in the test on Plasmodium falciparum [3] turned out to be 15%. Further, the inhibition in test [4] was found to be 17%; in test [5], 51%; in [6], 95%; in [7], 91%; in test [8], 34%. The same molecule registered an IC50 in the test on Plasmodium falciparum [9] of 14 µM.
`CC(C)C[C@H](NC(=O)[C@@H](O)[C@H](N)Cc1ccccc1)C(=O)O` [UBENIMEX] returned an inhibition at 10 µM in the test with Plasmodium falciparum [1] of 97%. The same molecule gave an inhibition at 0.1 µM in the test with Plasmodium falciparum [3] of 29%. In addition, the inhibition amounted to 33% in [4]; 6% in test [5]; 98% in test [6]; 93% in test [7]; 47% in [8].
Molecule `NC(CCc1ccccc1)P(=O)(O)O` (racemic) displayed an inhibition at 10 µM in the test with Plasmodium falciparum [1] of 95%. In addition, affinity in test [2] was put at a Ki of 0.14 µM. This molecule showed an inhibition at 0.1 µM in the test with Plasmodium falciparum [3] of 15%. Besides, the inhibition in test [4] was determined as 15%; in test [5], 41%; in [6], 93%; in test [7], 92%; in test [8] it was 27%. In addition, the IC50 in the test on Plasmodium falciparum [9] was determined as 22 µM.
The molecule `N[C@@H](C1CCCCC1)P(=O)(O)O` returned an inhibition at 10 µM with Plasmodium falciparum [1] of 8%. The Ki in test [2] was determined as 7.89 µM; at Aminopeptidase N, 161 µM. The inhibition at 0.1 µM in the test with Plasmodium falciparum [3] was 2%. In addition, the inhibition in test [4] was 0%; in test [5], 50%; in test [6], 12%; in test [7], 67%. The IC50 in the test on Plasmodium falciparum [9] was 54 µM.

The record behind these values is ChEMBL document CHEMBL1671856, “Chemical target validation studies of aminopeptidase in malaria parasites using alpha-aminoalkylphosphonate and phosphonopeptide inhibitors” (Antimicrob Agents Chemother, 2008).
